PubChem BioAssay AID624466 (The Scripps Research Institute Molecular Screening Center, 2012)
The whole screen tested about 360,000 compounds, of which about 5,400 (1.5%) were called active.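 How the source made its calls: active means inhibition above a per-plate cutoff, the mean inhibition of test compounds on that plate plus 3 SD (cut at about 49% in these data); inactive means the rest.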 Only a selection was taken, and actives are over-represented in it overall.

Target: Trace amine-associated receptor 1 (Homo sapiens) (UniProt Q96RJ0)
Experiment: blockers of beta-PEA-driven TAAR1 calcium signal – Fluo-8 calcium fluorescence, CHO RD-HGA16 cells, primary screen (AID 624466);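 further: 0% = DMSO plus EC80 beta-PEA response and 100% = DMSO alone without agonist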
Conditions: CHO RD-HGA16 TAAR1, Fluo-8 calcium fluorescence, antagonist; at 3 µM; active compounds read high
Outline: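 System: CHO RD-HGA16 cells bearing hTAAR1. Reagent: EC80 β-phenethylamine stimulus. Schedule: seeding 17-24 h prior, 75-min 37 °C, 30-min RT dye loading. Signal: Fluo-8 intracellular calcium dye fluorescence, real-time kinetic reads. Read-out: % inhibition from peak post-agonist over basal fluorescence ratio. Benchmarks: vehicle wells and EC80 agonist wells. Replicates: n of 1.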

Chain of Trace amine-associated receptor 1 (Homo sapiens) (Q96RJ0 whole entry, looked up): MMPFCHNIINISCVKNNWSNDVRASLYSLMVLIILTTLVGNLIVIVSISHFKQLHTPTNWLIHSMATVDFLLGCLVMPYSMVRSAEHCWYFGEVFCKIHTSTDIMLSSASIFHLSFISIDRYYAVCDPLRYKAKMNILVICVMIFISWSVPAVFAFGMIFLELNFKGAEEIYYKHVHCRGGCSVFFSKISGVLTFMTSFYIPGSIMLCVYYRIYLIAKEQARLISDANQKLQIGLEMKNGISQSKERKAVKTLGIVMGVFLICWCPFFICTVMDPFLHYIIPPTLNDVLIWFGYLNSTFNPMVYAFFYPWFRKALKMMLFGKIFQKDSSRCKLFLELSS

inhibition, inactive:
O=c1c2cc(-c3ccccc3)sc2nc2n1N=C(c1cccs1)CS2 -11.2%
COc1ccc(CN(CC(=O)NC2CCCC2)C(=O)CCC(=O)Nc2cc(C)on2)cc1 -2.7%
COC(=O)Nc1ccc(S(=O)(=O)Nc2cc(OC)nc(OC)n2)cc1 -1.45%
COc1cc(NC(=O)C2=CC(c3ccc(C)cc3)=NS(=O)(=O)N2C)cc(OC)c1OC -7.77%
c1ccc(CSCCc2ccncc2)cc1 5.41%
O=C(COC(=O)Cn1cnc2ccccc2c1=O)NCC12CC3CC(CC(C3)C1)C2 -9.23%
CN(c1ccccc1)S(=O)(=O)c1cc(C(=O)N2CCN(c3ncccn3)CC2)ccc1Cl 42.5%
S=c1nc2ccccc2c2nc(-c3cccnc3)[nH]n12 5.39%
Cc1cc2nc(-c3ccc(F)cc3)c(Cc3ccsc3)n2c(C)c1Br -3.77%
CCN(CC(=O)NC1CCS(=O)(=O)C1)S(=O)(=O)c1ccccc1 (centres undefined) -18%
CCOC(=O)/C=C/c1ccccc1O -4.54%
O=C(CCNC(=O)Cn1ccc2ccccc2c1=O)NCCC1=CCCCC1 -24.7%
COCCNC(=S)N(C)[C@H]1C[C@H]2c3[nH]c4ccccc4c3CCN2C[C@H]1[C@H](C)O -4.21%
CCC(=O)Nc1c(S(=O)(=O)c2ccccc2)c2nc3ccccc3nc2n1Cc1ccccc1 -31.1%
O=C(NCCCc1ccccc1)C1CCC(=O)N(CCc2ccc(Cl)cc2)C1 (centres undefined) 2.14%
CCOC(=O)C1C(c2ccc(O)cc2)NC(=O)NC1(O)C(F)(F)F (centres undefined) -14.2%
Cn1nccc1C(=O)NC1CCCc2c1cnn2-c1ccc(F)cc1F (centres undefined) 4.98%
CC(=O)C1=C(C)N(Cc2ccccc2)C(=S)NC1c1cccc(Br)c1 (centres undefined) 25.4%
CCOc1ccc(-c2cc(C(=O)N/N=C/c3ccc(O)cc3)c3ccccc3n2)cc1 0.39%
COc1ccc(C(=O)OC(C)C(=O)NC2CCCC2)cc1S(=O)(=O)N1CCOCC1 (centres undefined) -9.55%
CCCCNC(=O)CSc1nc2ccc(NC(=O)CSc3nnc(COc4ccccc4C)n3C)cc2s1 23.6%
CC(=O)Nc1ccccc1OC(C)C(=O)N1CCC(C)CC1 (centres undefined) -3.93%
O=C1NC[C@H](Cc2ccc(O)cc2)N(C[C@@H]2CCCN2C[C@H](Cc2ccccc2)N2C[C@H](Cc3ccccc3)N(CC3CCCCC3)C(=O)C2=O)C1=O -20.1%
COC(=O)[C@]12CCCCC=C1N(Cc1cccc3ccccc13)C(=O)[C@H](CC(=O)N1CCOCC1)C2 34.8%
CCOc1ccc(Cn2nnc(C(=O)Nc3ccc(OC)cc3OC)c2N)cc1 -4.89%
Cc1cccc(NC(=O)c2ccc(S(=O)(=O)N(C)c3ccccc3)cc2)n1 27.4%
COC(=O)c1ccc(C23CC4(C2)[C@H](CN(Cc2cccnc2)[C@@H]4c2ccccc2)C3c2ccc(Cl)nc2)cc1 (some centres undefined) 34.6%
COc1ccc(N2CCN(C(=O)c3ccc(N4CCCCS4(=O)=O)cc3)CC2)cc1 -21.9%
COC(=O)C[C@@H]1C=C[C@@H](NC(=O)c2cccnc2)[C@@H](CO)O1 -15.9%
Cc1ccc(N)cc1CN1CCN(c2ncc(Cc3ccccc3)cn2)CC1 -11.9%
O=C(NN1C(=O)C2C3C=CC(C4CC34)C2C1=O)c1ccc(Cl)cc1 (centres undefined) 1.86%
CN1CCCc2nc(-c3ccccc3)ccc21 -0.46%
Cc1cc(C)n2nc(C(=O)Oc3ccc4c(c3)OCO4)nc2n1 2.03%
CCC(C)(C)NC(=O)c1cc([N+](=O)[O-])ccc1N1CCCCC1 -10.4%
CCc1nc2oc3ccccc3c(=O)c2c(=O)n1Cc1ccc(OC)cc1 3.24%
COC(=O)[C@@]12C[C@@H](CC(=O)N3CCC(c4ccccc4)CC3)C(=O)N(Cc3ccccc3)C1=CCC(C)(C)C2 -13.1%
CCOc1ccc(NC(=O)N2CCN(CC)CC2)cc1 13.8%
Cc1cc2c(cc1S(=O)(=O)CCC(=O)NCc1ccccc1)OCC(=O)N2 8.55%
CN(CC(=O)Nc1ccccc1Cl)C(=O)c1ccccc1SCC(=O)N1CCCC1 -6.53%
CN1CCN(c2ccc3c(c2)OC[C@H](Cc2ccccc2)NS3(=O)=O)CC1 -0.38%
Cc1ccc(C(=O)NCC(=O)OCc2nnc(-c3ccccc3)o2)cc1 -15.8%
COc1ccc(N(CC(=O)Nc2cc(OC)ccc2OC)S(=O)(=O)c2c(C)noc2C)cc1 4.12%
COc1ccc(NC(=O)CN(C)C(=O)c2ccc(COc3ccccc3)o2)cc1 -57.5%
CCn1c(/C=C/Nc2ccccc2)[n+](CC)c2ccc(C(=O)OCC(F)(F)F)cc21 -27.5%
Cc1cccc(NC(=S)NCCc2ccc(Cl)cc2)c1C -16.5%
O=C(Nc1ccc(CSc2ccccc2)cc1)c1ccc(CN2CCOCC2)cc1 29.6%
S=C(NN=C1CCN(Cc2ccccc2)CC1)NC1CCCCC1 -2.21%

inhibition, active:
Cc1cc(Br)ccc1NC(=O)c1cnc(N2CCN(c3ccccn3)CC2)c2ccccc12 67.1%
CCN(CC)c1ccc(/C=N/NC(=O)c2cnccn2)c(O)c1 48.9%
O=C(O)C1C2C=CC(O2)C1C(=O)NCCc1cccc(Cl)c1 (centres undefined) 70.5%
O=C1c2ccccc2C(=O)N1CCC#Cc1ccc2cc(C3(O)CCCCC3)oc(=O)c2c1 75.1%
COc1cccc(-c2cnc3c(NC(C)=O)cc(-c4cc(F)ccc4OC)cn23)c1 56.7%
O=C(N/N=C/c1ccccn1)c1cccc(NC(=O)c2ccc(Cl)cc2)c1 56.6%
Nc1c(NCCc2ccccc2)c2ccccc2oc1=O 66.7%
O=C1c2ccccc2C(Nc2ccc3c(c2)OCCO3)N1Cc1ccco1 (centres undefined) 60.2%
C[C@H](NC(=O)c1ccccc1)C(=O)OCC(=O)c1c[nH]c2ccccc12 52.1%
CC(=O)c1c(C)[nH]c(C(=O)COC(=O)c2cccc(S(=O)(=O)N(C)c3ccccc3)c2)c1C 81.8%
CC(=O)OCCN(CCCn1c(-c2ccncc2)nc2ccccc21)c1nc(-c2ccc(C)cc2)cs1 53.5%
C/C(=N\Nc1ncc(Cl)cc1Cl)c1ccc(S(=O)(=O)NCc2ccco2)cc1 49.3%
